PMI act hi M6P – human PMI activators, high substrate, primary screen, biochemical, fluorescence intensity, near-saturating mannose 6-phosphate. activation factor at 20 µM. AID 1216, 2008. actives 0.34% (n = 190,000). coupled PMI enzyme assay, resazurin fluorescence, 20 min; stronger effect = higher value; 1 = untreated enzyme, 0 = substrate-free blank;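 active means activation factor of 2 or more at 20 µM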
Target sequence (P34949 whole entry, looked up): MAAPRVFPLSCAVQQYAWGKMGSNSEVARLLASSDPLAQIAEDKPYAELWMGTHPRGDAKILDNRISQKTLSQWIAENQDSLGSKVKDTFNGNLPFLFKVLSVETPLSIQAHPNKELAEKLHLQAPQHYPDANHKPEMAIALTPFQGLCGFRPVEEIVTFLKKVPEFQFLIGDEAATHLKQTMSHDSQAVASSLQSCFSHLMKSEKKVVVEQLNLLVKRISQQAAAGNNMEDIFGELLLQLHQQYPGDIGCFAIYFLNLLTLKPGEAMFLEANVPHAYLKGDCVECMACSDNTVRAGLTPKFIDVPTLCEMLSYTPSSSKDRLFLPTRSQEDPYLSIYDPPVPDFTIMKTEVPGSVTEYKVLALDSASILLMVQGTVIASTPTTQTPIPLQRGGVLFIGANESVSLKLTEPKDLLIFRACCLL
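Test system: human phosphomannose isomerase with PGI, G6PDH, diaphorase coupling enzymes / Doses: 20 µM compound, 1% DMSO / Times: enzyme reaction with compound 20 min at room temperature / Measured by: Diaphorase-driven resazurin-to-resorufin fluorescence, excitation 544, emission 590 nm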
WT yeast gro inh – growth inhibition of WT strain, primary screen, mitochondrial fusion inhibitor project, WT and mutant strains, chemical genetic | mitochondrial fusion phenotypic screen | inhibition, % at 10 µM | actives 2.1% (n = 190,000) | AID 1362, 2008; in the data active means inhibition above about 58%; tested in S. cerevisiae
PMI act – activators of human PMI, primary screen, biochemical, fluorescence intensity, near-Km mannose 6-phosphate; Mannose-6-phosphate isomerase (Homo sapiens), P34949; purified human PMI, coupled resazurin fluorescence, 20 min; stronger effect = higher value; 1 = vehicle control, 0 substrate-free wells; activation factor at 20 µM; actives 0.005% (n = 190,000); AID 1214, 2008;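 active means activation factor of 2 or more at 20 µM, relative to plate controls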
Diaphorase act – compounds boosting diaphorase resazurin reduction – biochemical, uHTS, resorufin fluorescence, counter-screen for diaphorase-coupled primary assays, primary screen | actives 0.005% (n = 190,000) | AID 1229, 2008 | activation factor at 20 µM | Diaphorase/resazurin coupled assay, 16 min; stronger effect = higher value; 1 = vehicle wells, 0 = NADH-free wells;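 active means diaphorase activity raised at least twofold by the compound at 20 µM; inactive means activation factor below 2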
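Material: purified diaphorase enzyme from Clostridium kluyveri; Also added: 0.114 mM NADH and 0.1 mM resazurin, final amounts; Doses: single compound dose of 20 µM, 1% DMSO final; Times: 16 min enzyme reaction, ambient temperature; Detection: resorufin fluorescence, excitation 544 nm, emission 590 nm; Measure: increased resorufin signal from activators or reducing compounds.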
L major viab – Leishmania major promastigote growth inhibition, primary screen; Leishmania major promastigotes, resazurin fluorescence viability; inhibition, % at 10 µM; actives 9% (n = 200,000); AID 1063, 2008; in the data active means inhibition above about 50%;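 further: promastigotes grown with compound for 44 hours at 28 °C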
An asterisk follows results filed as active. Only some compounds are listed: those with a hit (about 10% of all), similar ones and a draw of the others.

SMILES	PMI act hi M6P	WT yeast gro inh	PMI act	Diaphorase act	L major viab
Cc1ccc(-c2nnc(N3CC(C)OC(C)C3)c3ccccc23)cc1 (stereo not drawn)	1.1	1.4	1.1	1.1	35.0
COc1ccc(-c2nc(CN3CCN(c4cc(C)nc(C)c4)CC3)c(C)o2)c2ccccc12	0.8	36.5	0.9	1.3	100.5*
CCOc1ccccc1CN1CCN(Cc2csc(C(C)=O)c2)CC1CCO (stereo not drawn)	1	0.1	1	0.9	72.5*
CCOC(=O)c1c(C)n(C)c2ccc(OCC(O)Cn3nc(C)cc3C)cc12 (stereo not drawn)	0.9	-25.2	0.9	0.9	85.6*
O=C(N/N=C/c1ccc2c(c1)OCO2)c1cc(-c2ccccc2Cl)nc2ccccc12	0.8	36.1	0.8	0.7	55.9*
CCN(CCO)Cc1csc2ccc(C(C)(C)C)cc12	1.1	-1.8	1.1	1	42.6
CN(Cc1cn[nH]c1-c1cc2ccccc2o1)CC1CCOCC1	1	2.5	0.9	0.8	2.3
Cc1nc2ncccn2c1-c1csc(Nc2ccc(O)cc2)n1	0.6	6.5	0.9	0.7	10.0
Cc1ccccc1CNC(=O)CCc1ccccc1	1	-14.9	0.9	0.9	-3.8
O=C(c1ccco1)N(CCCN1CCOCC1)c1nc(-c2ccc(Cl)cc2)cs1	0.9	-0.7	0.9	0.8	16.6
COc1ccc(S(=O)(=O)N2CCOCC2)cc1NC(=O)CSc1n[nH]c(C(C)C)n1	1	-9.1	1.1	1.1	-2.2
COc1cccc(N2CCN(c3ncnc4c3[nH]c3ccccc34)CC2C)c1 (stereo not drawn)	0.8	65.0*	0.8	0.7	90.3*
CC(c1ccccc1)C(Cc1nc2ccccc2[nH]1)c1nc2ccccc2[nH]1 (stereo not drawn)	0.9	-5.6	0.9	0.8	95.0*
CCc1ccc2[nH]c(=O)c(C(c3nnnn3Cc3ccccc3)N3CCOCC3)cc2c1 (stereo not drawn)	1.1	18.2	1.1	1	96.0*
O=C(Nc1ccccc1)c1cc(-c2ccccc2Cl)no1	0.9	-3.8	0.9	0.9	10.5
O=C(Nc1ccc(Cl)c(Cl)c1)Nc1cc(S(=O)(=O)N2CCOCC2)ccc1N1CCCC1	1	3.1	0.8	0.8	68.7*
CC1Cc2ccccc2N1C(=O)CN1CCC(n2nnc3cc(C(F)(F)F)ccc32)CC1 (stereo not drawn)	0.9	-5.2	0.9	0.9	95.2*
CCOc1ccc(NC(=S)NN2C(C)CCCC2C)cc1 (stereo not drawn)	1.2	4.8	1.1	1	51.2*
CC1=C(C(=O)Nc2ccccc2)C(c2ccncc2)C(C#N)=C(SCC(=O)NC2CC2)N1 (stereo not drawn)	1.2	-8.5	1.2	0.9	73.3*
CCOC(=O)C1=C(C)n2c(s/c(=C/c3cccc([N+](=O)[O-])c3)c2=O)=NC1c1ccc(O)c(OC)c1 (stereo not drawn)	0.9	70.0*	0.9	0.7	99.9*
CC(C)Oc1ccc(CCN=C(N)N=C(N)N)cc1Cl	1.1	-4.2	1.1	1.2	81.4*
CCc1ccc(OCC(=O)c2c(O)c3ccccc3oc2=O)cc1	1.2	1.1	1.4	0.9	-5.5
CN(C)c1ncc(/C=C2/C(=O)NC(=S)N(C3CCCCC3)C2=O)cn1	2*	-13.7	1.7	0.7	1.9
CCOC(=O)C(NC(=O)NCc1cccc(C(F)(F)F)c1)(OCC)C(F)(F)F (stereo not drawn)	1	-4.7	1	0.9	0.6
Cc1nnn(C23CC4CC(CC(CC(=O)Nc5ccc(C)c(C)c5)(C4)C2)C3)n1	1	4.3	0.9	0.8	68.1*
O=C(c1ccc(N2CCCCCC2)c([N+](=O)[O-])c1)N1CCc2ccccc21	1	15.2	0.9	0.9	88.5*
COc1ccc(NS(=O)(=O)c2ccc(N3CCOCC3)c(NC(=O)c3ccc(OC)cc3)c2)cc1	0.9	-0.2	0.9	0.8	82.2*
CCCC(=O)N1N=C(c2ccccc2)CC1c1cn(C)c2ccccc12 (stereo not drawn)	0.9	55.1	0.8	0.8	11.2
COc1ccc(NC(=O)COC(=O)C2CCN(S(=O)(=O)c3cccs3)CC2)cc1	1	-0.1	0.9	0.9	-3.6

Screens (PubChem)
